Several values for one entry are separate records, joined by “and”; a condition that tells them apart may be missing. Identical values can stand only once. Like-named read-outs stand apart in the source and are kept apart here. One block for each compound: values may come before it.
Key:
FGFR1 = FGFR1 (Homo sapiens, UniProt P11362); assay: Kinase inhibition assay; format: biochemical; conditions: for inhibition at 0.01 µM / inhibition at 0.1 µM / inhibition at 1 µM: read-out: FGFR1 inhibition rate (%)
SNU16 cancer cell lines = assay: Cell proliferation assay; format: cell-based
KG1 cells = assay: Cell proliferation assay, KG1; format: cell-based; conditions: read-out: KG1 IC50; FGFR1OP2-FGFR1 (FGFR1-translocated)
H1581 cells = assay: Cell proliferation assay, H1581; format: cell-based; conditions: read-out: H1581 IC50; FGFR1 amplification
UMUC14 cells = assay: Cell proliferation assay, UMUC14; format: cell-based; conditions: read-out: UMUC14 IC50; FGFR3 mutation
BaF3/TEL-FGFR1 cell = assay: Cell proliferation assay, BaF3/TEL-FGFR1; format: cell-based; conditions: read-out: BaF3/TEL-FGFR1 IC50
BaF3/TEL-KDR cell = assay: Cell proliferation assay, BaF3/TEL-KDR; format: cell-based; conditions: read-out: BaF3/TEL-KDR IC50
NCI-H1581 xenograft = assay: In vivo antitumor activity, NCI-H1581 xenograft mouse model; design: species or system nude mice (BALB/c); conditions: 12.5 mg/kg, 20 days
[1] = Whole blood stability assay; format: in vitro ADME, BALB/c nude mice; conditions: BALB/c nude, mouse, fresh whole blood
How it was run: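 Fresh BALB/c nude mouse blood was prewarmed 10 min at 37 °C, then spiked with test compound from a DMSO working solution. Aliquots taken at 0, 0.5, 1, 2 and 5 h were quenched with acetonitrile, centrifuged, and the supernatant diluted in acetonitrile/water. Remaining parent was quantified by UPLC–MS/MS (MRM). GSH adduct was monitored in negative-mode MRM (product ion m/z 272). Triplicates.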

[2] = Homo sapiens, SNU-16, read-out: SNU16 IC50

Chain of FGFR1 (P11362 22-822): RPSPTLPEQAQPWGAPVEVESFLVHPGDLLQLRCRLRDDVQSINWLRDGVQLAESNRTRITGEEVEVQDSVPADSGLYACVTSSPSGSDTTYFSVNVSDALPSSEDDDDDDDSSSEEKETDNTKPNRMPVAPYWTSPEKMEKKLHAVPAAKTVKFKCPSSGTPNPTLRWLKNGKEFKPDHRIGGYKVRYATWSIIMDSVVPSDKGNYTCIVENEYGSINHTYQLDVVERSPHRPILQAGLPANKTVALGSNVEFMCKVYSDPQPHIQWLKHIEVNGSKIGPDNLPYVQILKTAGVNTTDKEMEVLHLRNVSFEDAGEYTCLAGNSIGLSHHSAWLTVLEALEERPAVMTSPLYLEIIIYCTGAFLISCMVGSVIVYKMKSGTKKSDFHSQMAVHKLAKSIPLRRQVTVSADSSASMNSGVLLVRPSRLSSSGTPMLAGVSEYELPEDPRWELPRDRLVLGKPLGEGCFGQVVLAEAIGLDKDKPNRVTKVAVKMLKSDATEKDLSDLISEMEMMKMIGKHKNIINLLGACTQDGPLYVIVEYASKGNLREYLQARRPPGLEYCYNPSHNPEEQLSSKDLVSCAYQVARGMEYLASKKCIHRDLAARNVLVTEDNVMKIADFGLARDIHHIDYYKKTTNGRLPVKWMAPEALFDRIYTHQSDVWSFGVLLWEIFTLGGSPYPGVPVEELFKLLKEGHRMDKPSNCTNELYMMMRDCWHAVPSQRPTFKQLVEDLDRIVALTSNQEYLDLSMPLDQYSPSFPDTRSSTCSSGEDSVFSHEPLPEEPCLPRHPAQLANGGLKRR

inhibition at 0.1 µM (FGFR1): 16.9%
Compound: Cc1ccc2oc(-c3c4c(N)n[nH]c(=O)c4nn3Cc3ccc([N+](=O)[O-])cc3)c(C)c2c1 [Compound 9w]

inhibition at 0.1 µM (FGFR1): 76.4%
Compound: CC(=O)Nc1ccc(-n2nc3c(=O)[nH]nc(N)c3c2-c2oc3ccc(C)cc3c2C)cc1 [Compound 9j]

half-life at 1 μmol/L [1]: 71.2 h
Compound: C/C=C/C(=O)Nc1ccc(-n2nc3c(=O)[nH]nc(N)c3c2-c2oc3ccc(C)cc3c2C)cc1 [Compound 10b]

IC50 (SNU16 cancer cell lines; [2]): 660 ± 322 nM
Compound: C=CC(=O)Nc1cccc(-n2nc3c(=O)[nH]nc(N)c3c2-c2oc3ccc(C)cc3c2C)c1 [Compound 10l]

inhibition at 0.1 µM (FGFR1): 66.2%
Compound: CCC(=O)Nc1ccc(-n2nc3c(=O)[nH]nc(N)c3c2-c2oc3ccc(C)cc3c2C)cc1 [Compound 9o]

IC50 (FGFR1): 13.8 ± 1.3 nM
Compound: Cc1ccc2oc(-c3c4c(N)n[nH]c(=O)c4nn3-c3ccc(CNC(=O)OCc4ccccc4)cc3)c(C)c2c1 [Compound 9m]

inhibition at 0.1 µM (FGFR1): 73.9% | IC50 (SNU16 cancer cell lines; [2]): > 1000 nM
Compound: CCCCNc1cc(F)c(-n2nc3c(=O)[nH]nc(N)c3c2-c2oc3ccc(C)cc3c2C)c(F)c1 [Compound 9z]

The next lines start with the compound.

Compound: Nc1n[nH]c(=O)c2nn(-c3ccccc3)c(-c3ccccc3)c12 [Compound 7]
inhibition at 0.01 µM (FGFR1): 22.9% | inhibition at 0.1 µM (FGFR1): 20.4% | inhibition at 1 µM (FGFR1): 19.9%

Compound: Cc1c(-c2c3c(N)n[nH]c(=O)c3nn2-c2ccccc2)oc2cc(Cl)ccc12 [Compound 8i]
inhibition at 0.1 µM (FGFR1): 64.2% | inhibition at 1 µM (SNU16 cancer cell lines; Homo sapiens, SNU-16, read-out: SNU16 proliferation inhibition): 49.7%

Compound: AZD4547
IC50 (SNU16 cancer cell lines; read-out: SNU16 IC50, FGFR2 amplification SNU16 cell line): 3.7 nM and 5 nM | IC50 (KG1 cells): 3.7 ± 0.6 nM | IC50 (H1581 cells): 59.8 ± 8.1 nM | IC50 (UMUC14 cells): 6.4 ± 1.3 nM | IC50 (BaF3/TEL-FGFR1 cell): 0.5 nM | IC50 (BaF3/TEL-KDR cell): 417 ± 10 nM | TGI (tumor weight inhibition rate at the treatment endpoint) (NCI-H1581 xenograft): 65.6%

Compound: Cc1c(-c2c3c(N)n[nH]c(=O)c3nn2-c2ccccc2)oc2ccc(Cl)cc12 [Compound 8j]
IC50 (FGFR1): 56.4 ± 15.8 nM

Compound: Cc1c(-c2c3c(N)n[nH]c(=O)c3nn2-c2ccccc2)oc2ccc(Br)cc12 [Compound 8m]
IC50 (FGFR1): 66.8 ± 16.5 nM | IC50 (SNU16 cancer cell lines; [2]): > 1000 nM

Compound: Nc1n[nH]c(=O)c2nn(-c3ccccc3)c(-c3ccco3)c12 [Compound 6]
inhibition at 0.01 µM (FGFR1): 18.6% | inhibition at 0.1 µM (FGFR1): 19.6% | inhibition at 1 µM (FGFR1): 22.9%

Compound: Cc1c(-c2c3c(N)n[nH]c(=O)c3nn2-c2ccccc2)oc2c(Cl)cccc12 [Compound 8p]
inhibition at 0.1 µM (FGFR1): 38.1%

Compound: COc1ccc2oc(-c3c4c(N)n[nH]c(=O)c4nn3-c3ccccc3)c(C)c2c1 [Compound 8f]
IC50 (FGFR1): 77.5 ± 14.7 nM

Compound: COc1ccc2c(C)c(-c3c4c(N)n[nH]c(=O)c4nn3-c3ccccc3)oc2c1 [Compound 8d]
IC50 (FGFR1): 67.7 ± 3.9 nM

From article PMC7982429 (Acta Pharmaceutica Sinica. B, 2020)
